According to ChEMBL document CHEMBL1926567, “Triterpenoids as inhibitors of erythrocytic and liver stages of Plasmodium infections” (Bioorg Med Chem, 2011):
Activity calls are given as the source filed them. No cut-off for these calls is given here.

Key:
[1] = test system: Huh-7; experiment: Cytotoxicity against human HuH7 cells at 15 uM by alamar blue fluorescence assay; assay type: cell-based; settings: huh-7, 15 µM
Summary of the method: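 Huh-7 cells cultured in RPMI 1640 with 10% FCS and 10 mM HEPES pH 7 at 37 °C, 5% CO2. Cells seeded the day before, exposed to compounds (1, 5, 15 uM) and infected in parallel with the liver-stage assay. Viability read as AlamarBlue fluorescence (cell confluency), compared with DMSO controls; three independent measurements.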

[2] = test system: Plasmodium berghei; experiment: Antimalarial activity against liver stage of transgenic Plasmodium berghei expressing PbGFP-Luc-con infected in human HuH7 cells at 1 to 15 uM after 48 hrs by bioluminescence method; assay type: functional, organism-based; settings: Huh-7
Summary of the method: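 Huh-7 human hepatoma cells (12×10^3/well) seeded the day before; compounds at 1, 5 and 15 uM added 1 h before sporozoites of luciferase-expressing P. berghei PbGFP-Luc_con, freshly dissected from infected female Anopheles stephensi salivary glands. Plates centrifuged 1700g for 5 min after sporozoite addition. Luminescence read 48 h post-infection versus DMSO controls. Primaquine positive control; three independent measurements.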

[3] = test system: Plasmodium berghei; experiment: Antimalarial activity against transgenic Plasmodium berghei expressing PbGFP-Luc-con infected in human HuH7 cells assessed as reduction of parasite invasion at 15 uM by luciferase based assay; assay type: functional, organism-based; settings: Huh-7
[4] = test system: MCF7; experiment: Cytotoxicity against human MCF7 cells after 24 hrs by MTT assay; assay type: cell-based; settings: MCF7, 24 h
Summary of the method: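 MCF-7 cells grown in RPMI 1640 with 10% heat-inactivated horse serum and 2 mM L-glutamine at 37 °C, 5% CO2. 2×10^4 cells/well exposed to increasing compound concentrations for 24 h. MTT added for 4 h, then 10% SDS overnight; OD at 550 nm (reference 630 nm). Percent growth inhibition calculated relative to cell and medium controls; IC50 given as mean ± SD of three experiments.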

[5] = test system: Plasmodium berghei; experiment: Antimalarial activity against transgenic Plasmodium berghei expressing PbGFP-Luc-con infected in human HuH7 cells assessed as reduction of parasite motility at 15 uM by luciferase based assay; assay type: functional, organism-based; settings: Huh-7
[6] = test system: Plasmodium falciparum; experiment: Antimalarial activity against chloroquine-sensitive Plasmodium falciparum 3D7 infected in erythrocytes after 48 hrs by SYBR green 1-based fluorescence assay; assay type: functional, organism-based; settings: 3D7, 48 h
Summary of the method: (§1)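 P. falciparum (3D7 or Dd2) grown in fresh human erythrocytes in RPMI 1640 with 25 mM HEPES, 6.8 mM hypoxanthine and 10% AlbuMAX II, at 37 °C under 5% O2, 3–5% CO2 and N2. Ring-stage cultures at 1% parasitaemia and 2% haematocrit were exposed in duplicate to 0.156–100 µg/mL (from DMSO stocks) for 48 h at 37 °C. SYBR Green I lysis buffer was then added for 1 h in the dark; fluorescence read at ex 485/em 535 nm. IC50 is the mean of three independent experiments.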

[7] = test system: Hepatocyte; experiment: Cytotoxicity against mouse primary hepatocytes at 15 uM after 24 hrs by alamar blue fluorescence assay; assay type: cell-based
Summary of the method: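 Mouse primary hepatocytes incubated with compounds for 24 h, then with AlamarBlue-containing medium for 1 h before fluorescence reading. Signal normalized to cells treated with 500 μM H2O2 as positive control and compared with a DMSO control at the amount present in the highest drug concentration.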

[8] = Selectivity index, ratio of IC50 for human MCF7 cells to IC50 for chloroquine-resistant Plasmodium falciparum Dd2; assay type: toxicity, cell-based; settings: read-out: Ratio IC50
Summary of the method: (§2)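 MCF-7 cells were grown in RPMI 1640 with 10% heat-inactivated horse serum and 2 mM L-glutamine. Cells (2×10^4 per well) were exposed to increasing compound concentrations for 24 h at 37 °C, then given MTT for 4 h and SDS overnight; OD read at 550 nm (ref 630 nm). Growth-inhibition IC50 from three experiments.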

[9] = Selectivity index, ratio of IC50 for human MCF7 cells to IC50 for chloroquine-sensitive Plasmodium falciparum 3D7; assay type: toxicity, cell-based; settings: read-out: Ratio IC50; summary of the method: as §2
[10] = test system: Plasmodium berghei; experiment: Antimalarial activity against transgenic Plasmodium berghei expressing PbGFP-Luc-con infected in human HuH7 cells assessed as reduction of intracellular liver stage development at 15 uM by luciferase based assay; assay type: functional, organism-based; settings: Huh-7
[11] = test system: Plasmodium falciparum; experiment: Antimalarial activity against chloroquine-resistant Plasmodium falciparum Dd2 infected in erythrocytes after 48 hrs by SYBR green 1-based fluorescence assay; assay type: functional, organism-based; settings: Dd2, 48 h; summary of the method: as §1
[12] = test system: Plasmodium falciparum; experiment: Ratio of balsaminol-F IC50 to compound IC50 for chloroquine-resistant Plasmodium falciparum Dd2; assay type: functional
[13] = test system: Plasmodium falciparum; experiment: Ratio of balsaminol-F IC50 to compound IC50 for chloroquine-sensitive Plasmodium falciparum 3D7; assay type: functional

Row | Compound | Activity [1] | Activity [2] | Activity [3] | IC50 [4] [µM] | Activity [5] | IC50 [6] [µM] | Activity [7] | selectivity ratio [8] | selectivity ratio [9] | Activity [10] | IC50 [11] [µM] | Ratio IC50 [12] | Ratio IC50 [13]
1 | CC(C)=C[C@H](O)C[C@@H](C)[C@H]1CC[C@@]2(C)[C@@H]3[C@@H](O)C=C4[C@@H](CC[C@H](O)C4(C)C)[C@]3(C)CC[C@]12C (relative stereo) [BALSAMINOL F] | Toxic | Active | inactive | 27.3 | inactive | 18 | Toxic | 1.4 | 1.5 | Active | 20 |  | 
2 | CC(C)=C[C@H](O)C[C@@H](C)[C@H]1CC[C@@]2(C)[C@@H]3[C@@H](O[C@@H]4O[C@H](CO)[C@@H](O)[C@@H](O)[C@H]4O)C=C4[C@@H](CC[C@H](O)C4(C)C)[C@]3(C)CC[C@]12C (relative stereo) [BALSAMINOSIDE B] | Toxic | Active | inactive | 14.2 | inactive | 2.9 | Toxic | 2.3 | 4.8 | Active | 6.3 |  | 
3 | CC(C)=C[C@H](O)C[C@@H](C)[C@H]1CC[C@@]2(C)[C@@H]3[C@@H](O[C@@H]4O[C@H](CO)[C@@H](O)[C@H](O)[C@H]4O)C=C4[C@@H](CC[C@H](O)C4(C)C)[C@]3(C)CC[C@]12C [BALSAMINOSIDE C] |  | Active |  | 23.9 |  | 3.4 |  | 3.3 | 7 |  | 7.2 |  | 
4 | CO[C@H]1C=C2[C@@H](CC[C@H](O)C2(C)C)[C@]2(C)CC[C@]3(C)[C@@H]([C@H](C)CC(C=C(C)C)O[C@@H]4O[C@H](CO)[C@@H](O)[C@H](O)[C@H]4O)CC[C@@]3(C)[C@H]12 (some centres not stated) [KUGUAGLYCOSIDE A] |  |  |  | 13.5 |  | 3.9 |  | 2.9 | 3.5 |  | 4.7 |  | 
5 | CC(=O)O[C@H]1C=C2[C@@H](CC[C@H](OC(C)=O)C2(C)C)[C@]2(C)CC[C@]3(C)[C@@H]([C@H](C)C[C@H](C=C(C)C)OC(C)=O)CC[C@@]3(C)[C@H]12 [TRIACETYLBALSAMINOL F] | Non-toxic | Active | inactive | > 133 | inactive | 0.8 | Non-toxic | > 343 | > 162 | Active | 0.4 | 50 | 22.5
6 | CC(C)=C[C@@H](C[C@@H](C)[C@H]1CC[C@@]2(C)[C@@H]3[C@@H](OC(=O)c4ccccc4)C=C4[C@@H](CC[C@H](OC(=O)c5ccccc5)C4(C)C)[C@]3(C)CC[C@]12C)OC(=O)c1ccccc1 [TRIBENZOYLBALSAMINOL F] |  | Active |  | > 133 |  | 57.3 |  | > 2 | > 2.3 |  | 68.4 |  | 
